In ChEMBL document CHEMBL2375287, “A novel series of histamine H4 receptor antagonists based on the pyrido[3,2-d]pyrimidine scaffold: comparison of hERG binding and target residence time with PF-3893787” (Bioorg Med Chem Lett, 2013):

Experiments:
Histamine H4 receptor [1] = molecular target: T1, Histamine H4 receptor (Homo sapiens, UniProt Q9H3N8); experiment: Displacement of [3H]histamine from human histamine H4 receptor expressed in HEK cells; type: cell-based, HEK293
Outline: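 Displacement of [3H]histamine from membranes of HEK cells transiently expressing human H4R, H3R or H1R. pKi given as mean ± SEM of at least three independent measurements; n = 2 where noted.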

Histamine H3 receptor = Histamine H3 receptor (Homo sapiens, UniProt Q9Y5N1); experiment: Displacement of [3H]histamine from human histamine H3 receptor expressed in HEK cells; type: cell-based, HEK293
Histamine H3 receptor, sequence (Q9Y5N1 whole entry): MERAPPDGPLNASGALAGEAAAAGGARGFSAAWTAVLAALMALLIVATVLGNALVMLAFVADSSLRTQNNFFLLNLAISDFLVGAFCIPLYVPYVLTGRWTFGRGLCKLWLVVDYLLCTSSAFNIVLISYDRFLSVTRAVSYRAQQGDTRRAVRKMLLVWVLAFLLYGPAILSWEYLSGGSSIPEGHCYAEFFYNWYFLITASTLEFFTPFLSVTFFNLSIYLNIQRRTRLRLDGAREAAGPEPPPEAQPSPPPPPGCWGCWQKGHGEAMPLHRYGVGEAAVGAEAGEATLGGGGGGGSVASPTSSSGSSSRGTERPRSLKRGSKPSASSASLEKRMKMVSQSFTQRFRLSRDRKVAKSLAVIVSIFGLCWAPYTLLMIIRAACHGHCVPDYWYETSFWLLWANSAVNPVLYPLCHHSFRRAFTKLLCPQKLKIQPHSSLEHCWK

Histamine H4 receptor [2] = molecular target: T1, Histamine H4 receptor; experiment: Antagonist activity at human histamine H4 receptor expressed in HEK cells assessed as inhibition of histamine-induced [35S]GTPgammaS binding; type: functional, cell-based, HEK293; settings: for pKb: HEK293
Histamine H4 receptor [3] = molecular target: Histamine H4 receptor (Rattus norvegicus, UniProt Q91ZY1); experiment: Binding affinity to rat histamine H4 receptor
Histamine H4 receptor (Rattus norvegicus, UniProt Q91ZY1), sequence (Q91ZY1 whole entry): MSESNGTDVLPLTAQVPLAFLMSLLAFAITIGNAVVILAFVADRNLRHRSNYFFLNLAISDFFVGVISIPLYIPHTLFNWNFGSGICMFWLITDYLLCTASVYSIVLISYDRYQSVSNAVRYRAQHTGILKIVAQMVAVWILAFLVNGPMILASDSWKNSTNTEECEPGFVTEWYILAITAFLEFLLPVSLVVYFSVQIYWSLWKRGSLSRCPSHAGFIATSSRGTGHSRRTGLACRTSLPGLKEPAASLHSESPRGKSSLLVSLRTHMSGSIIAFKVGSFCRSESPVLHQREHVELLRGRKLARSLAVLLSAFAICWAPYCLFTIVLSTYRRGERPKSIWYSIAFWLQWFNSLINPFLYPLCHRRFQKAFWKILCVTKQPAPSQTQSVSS

[4] = molecular target: Voltage-gated inwardly rectifying potassium channel KCNH2 (Homo sapiens, UniProt Q12809); experiment: Displacement of [3H]astemizole from human ERG channel
Voltage-gated inwardly rectifying potassium channel KCNH2, sequence (Q12809 whole entry): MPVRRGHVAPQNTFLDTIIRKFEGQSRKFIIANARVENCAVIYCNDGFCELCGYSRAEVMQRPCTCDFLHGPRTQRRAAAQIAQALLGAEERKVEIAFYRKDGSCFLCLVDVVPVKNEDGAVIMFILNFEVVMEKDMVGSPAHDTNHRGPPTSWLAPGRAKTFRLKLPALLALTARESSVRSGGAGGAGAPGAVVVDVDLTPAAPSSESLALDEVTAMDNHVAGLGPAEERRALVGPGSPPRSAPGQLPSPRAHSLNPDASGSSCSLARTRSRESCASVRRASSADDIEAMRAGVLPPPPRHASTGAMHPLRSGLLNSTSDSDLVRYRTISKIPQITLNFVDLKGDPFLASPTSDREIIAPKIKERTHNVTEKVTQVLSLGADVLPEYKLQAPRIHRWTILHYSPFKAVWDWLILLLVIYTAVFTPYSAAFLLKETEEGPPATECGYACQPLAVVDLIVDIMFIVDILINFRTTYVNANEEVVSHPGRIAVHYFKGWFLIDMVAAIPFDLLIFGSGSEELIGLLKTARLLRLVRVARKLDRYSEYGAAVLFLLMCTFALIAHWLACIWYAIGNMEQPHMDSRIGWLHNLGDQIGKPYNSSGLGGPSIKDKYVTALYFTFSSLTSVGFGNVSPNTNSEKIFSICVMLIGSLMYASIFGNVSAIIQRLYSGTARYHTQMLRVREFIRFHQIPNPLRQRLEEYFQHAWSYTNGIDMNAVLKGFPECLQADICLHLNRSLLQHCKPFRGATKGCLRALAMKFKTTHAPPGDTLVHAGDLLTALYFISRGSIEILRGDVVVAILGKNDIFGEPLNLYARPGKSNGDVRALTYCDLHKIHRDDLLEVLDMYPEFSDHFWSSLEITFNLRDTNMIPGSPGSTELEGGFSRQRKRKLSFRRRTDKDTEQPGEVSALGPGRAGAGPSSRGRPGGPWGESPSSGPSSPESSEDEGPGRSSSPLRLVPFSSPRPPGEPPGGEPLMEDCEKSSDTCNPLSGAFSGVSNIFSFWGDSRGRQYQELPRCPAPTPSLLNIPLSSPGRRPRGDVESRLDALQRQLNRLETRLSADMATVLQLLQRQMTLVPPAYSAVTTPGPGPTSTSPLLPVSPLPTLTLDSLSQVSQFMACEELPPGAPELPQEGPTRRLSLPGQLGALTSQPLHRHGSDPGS

Homo sapiens = species on record: Homo sapiens; experiment: Selectivity ratio of Ki for human histamine H3 receptor to Ki for human histamine H4 receptor
Histamine H4 receptor [5] = molecular target: T2, Histamine H4 receptor (Mus musculus, UniProt Q91ZY2); experiment: Binding affinity to mouse histamine H4 receptor
T2 sequence (Q91ZY2 whole entry): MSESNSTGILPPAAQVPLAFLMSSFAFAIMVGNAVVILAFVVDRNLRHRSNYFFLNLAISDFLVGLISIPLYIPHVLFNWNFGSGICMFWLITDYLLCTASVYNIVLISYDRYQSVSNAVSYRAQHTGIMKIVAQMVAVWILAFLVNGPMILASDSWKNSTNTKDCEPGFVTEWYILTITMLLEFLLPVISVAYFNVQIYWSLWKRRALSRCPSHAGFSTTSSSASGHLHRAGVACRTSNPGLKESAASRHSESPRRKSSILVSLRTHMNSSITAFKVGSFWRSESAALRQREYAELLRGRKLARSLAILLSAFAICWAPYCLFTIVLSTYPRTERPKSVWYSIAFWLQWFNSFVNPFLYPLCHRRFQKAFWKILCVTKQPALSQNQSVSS

Histamine H4 receptor [6] = molecular target: T1, Histamine H4 receptor; experiment: Displacement of [3H]histamine from human histamine H4 receptor expressed in HEK cells by competitive kinetic analysis; type: cell-based, HEK293
Histamine H2 receptor = Histamine H2 receptor (Homo sapiens, UniProt P25021); experiment: Displacement of [3H]histamine from human histamine H2 receptor expressed in HEK cells
Histamine H2 receptor, sequence (P25021 whole entry): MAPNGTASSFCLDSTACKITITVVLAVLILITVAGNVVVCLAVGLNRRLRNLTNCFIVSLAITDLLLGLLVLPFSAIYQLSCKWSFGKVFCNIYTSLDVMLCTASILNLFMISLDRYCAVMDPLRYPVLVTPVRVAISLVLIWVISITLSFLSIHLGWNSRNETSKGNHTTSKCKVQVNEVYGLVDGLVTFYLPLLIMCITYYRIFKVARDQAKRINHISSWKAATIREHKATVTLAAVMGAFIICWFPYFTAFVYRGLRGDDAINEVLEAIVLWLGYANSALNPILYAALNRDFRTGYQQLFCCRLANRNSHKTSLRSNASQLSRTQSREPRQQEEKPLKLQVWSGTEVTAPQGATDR

Histamine H1 receptor = Histamine H1 receptor (Homo sapiens, UniProt P35367); experiment: Displacement of [3H]histamine from human histamine H1 receptor expressed in HEK cells
Histamine H1 receptor, sequence (P35367 whole entry): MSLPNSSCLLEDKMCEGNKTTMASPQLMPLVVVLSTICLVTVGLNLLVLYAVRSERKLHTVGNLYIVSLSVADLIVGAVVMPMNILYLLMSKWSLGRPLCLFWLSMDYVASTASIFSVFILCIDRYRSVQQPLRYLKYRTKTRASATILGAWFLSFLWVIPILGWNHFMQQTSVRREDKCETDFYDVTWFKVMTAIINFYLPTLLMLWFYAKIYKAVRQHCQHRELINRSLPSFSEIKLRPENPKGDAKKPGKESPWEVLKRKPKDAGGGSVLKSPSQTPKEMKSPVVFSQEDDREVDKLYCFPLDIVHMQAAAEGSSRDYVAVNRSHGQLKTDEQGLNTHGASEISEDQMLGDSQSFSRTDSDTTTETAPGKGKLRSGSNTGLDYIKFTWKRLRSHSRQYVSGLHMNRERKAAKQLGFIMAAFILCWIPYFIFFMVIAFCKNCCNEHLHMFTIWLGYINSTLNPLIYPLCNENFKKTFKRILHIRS

T1 sequence (Q9H3N8 whole entry): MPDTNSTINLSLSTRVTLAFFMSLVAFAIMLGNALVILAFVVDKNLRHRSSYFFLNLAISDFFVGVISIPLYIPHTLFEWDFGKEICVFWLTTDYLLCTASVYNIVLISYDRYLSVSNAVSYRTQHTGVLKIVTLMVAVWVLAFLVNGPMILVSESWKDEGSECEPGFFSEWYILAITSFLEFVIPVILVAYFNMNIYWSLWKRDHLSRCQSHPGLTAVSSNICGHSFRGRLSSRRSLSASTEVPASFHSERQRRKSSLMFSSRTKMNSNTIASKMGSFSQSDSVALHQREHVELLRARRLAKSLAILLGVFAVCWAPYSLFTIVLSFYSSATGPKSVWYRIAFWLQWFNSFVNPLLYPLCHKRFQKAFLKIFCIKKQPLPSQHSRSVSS

| SMILES | Ki (Histamine H4 receptor [1]) | Ki (Histamine H3 receptor) | IC50 (Histamine H4 receptor [2]) | pKb (Histamine H4 receptor [2]) | Ki (Histamine H4 receptor [3]) | Ki [4] | Ratio Ki (Homo sapiens) | Ki (Histamine H4 receptor [5]) | Kd (Histamine H4 receptor [6]) | Ki (Histamine H2 receptor) | Ki (Histamine H1 receptor) |
| --- | --- | --- | --- | --- | --- | --- | --- | --- | --- | --- | --- |
| CN[C@@H]1CCN(c2cc(NCC3CC3)nc(N)n2)C1 [ADRIFORANT] | 10.2 nM | 186 nM | 53.7 nM | 8.46 | 55 nM | 3470 nM | 22 | 55 nM | 25.1 nM | – | – |
| CCc1cnc2c(N3CCN(C)CC3)nc(N)nc2c1 | 9.33 nM | 214 nM | – | – | – | – | – | – | – | – | – |
| CN1CCN(c2nc(N)nc3ccccc23)CC1 | 44.7 nM | – | – | – | – | – | – | – | – | – | – |
| CN[C@@H]1CCN(c2nc(N)nc3cc(C(C)C)cnc23)C1 | 12.3 nM | 145 nM | – | – | – | – | 12 | – | – | – | – |
| CCc1cnc2c(N3CC(NC)C3)nc(N)nc2c1 | 10.7 nM | 776 nM | 112 nM | 8.14 | 70.8 nM | 34700 nM | 72 | 50.1 nM | 8.51 nM | 14100 nM | 33900 nM |
| CNC1CN(c2nc(N)nc3cc(C#N)cnc23)C1 | 53.7 nM | 9550 nM | – | – | – | > 100000 nM | 186 | – | – | – | – |
| CNC1CN(c2nc(N)nc3cc(C(C)(C)C)ccc23)C1 | 15.1 nM | 490 nM | – | – | – | – | 32 | – | – | – | – |
| CN1CCN(c2nc(N)nc3cccnc23)CC1 | 30.9 nM | – | – | – | – | – | – | – | – | – | – |
| CCc1ccc2c(N3CC(NC)C3)nc(N)nc2c1 | 11.2 nM | 617 nM | – | – | – | 2450 nM | 89 | – | – | – | – |
| CNC1CN(c2nc(N)nc3cc(C4CC4)ccc23)C1 | 7.08 nM | 692 nM | – | – | – | 3630 nM | 98 | – | – | – | – |
| CCc1cnc2c(N3CC[C@@H](NC)C3)nc(N)nc2c1 | 9.12 nM | 1510 nM | 126 nM | 8.08 | 138 nM | 43700 nM | 166 | 85.1 nM | 21.4 nM | 3160 nM | 11200 nM |
| Nc1nc(N2CCNCC2)c2ccc(-c3ccco3)cc2n1 | 15.1 nM | – | – | – | – | – | – | – | 40.7 nM | – | – |
| Nc1nc(N2CCNCC2)c2ccc(C3CCCC3)cc2n1 | 12.3 nM | 331 nM | – | – | – | 3390 nM | 27 | – | – | – | – |
| CNC1CN(c2nc(N)nc3cc(C(C)C)cnc23)C1 | 25.1 nM | 832 nM | – | – | – | – | – | – | – | – | – |
| Nc1nc(N2CCNCC2)c2ccc(C3CC3)cc2n1 | 11.5 nM | 155 nM | – | – | – | 4680 nM | 13 | – | – | – | – |
| CN[C@@H]1CCN(c2nc(N)nc3cc(C4CC4)cnc23)C1 | 10.2 nM | 1000 nM | – | – | – | > 100000 nM | 98 | – | – | – | – |
| CNC1CN(c2nc(N)nc3cc(C4CC4)cnc23)C1 | 5.25 nM | 631 nM | 70.8 nM | 8.33 | 29.5 nM | > 100000 nM | 120 | 15.1 nM | 13.5 nM | – | 20900 nM |
| CCc1ccc2c(N3CC[C@@H](NC)C3)nc(N)nc2c1 | 17 nM | 603 nM | – | – | – | 2750 nM | 56 | – | – | – | – |
| CNC1CN(c2nc(N)nc3cc(C4CCCC4)ccc23)C1 | 3.39 nM | 158 nM | – | – | – | 832 nM | 47 | – | – | – | – |
| CC(C)(C)c1ccc2c(N3CCNCC3)nc(N)nc2c1 | 35.5 nM | 851 nM | – | – | – | – | 24 | – | – | – | – |
| CN[C@@H]1CCN(c2nc(N)nc3cc(C4CC4)ccc23)C1 | 21.9 nM | 178 nM | – | – | – | – | 8 | – | – | – | – |
| CNC1CN(c2nc(N)nc3cc(C4CCCC4)cnc23)C1 | 6.46 nM | 151 nM | 97.7 nM | 8.2 | 27.5 nM | > 100000 nM | 23 | 19.5 nM | 10.2 nM | 2820 nM | 16600 nM |
| CCc1ccc2c(N3CCNCC3)nc(N)nc2c1 | 14.8 nM | 219 nM | – | – | – | 1510 nM | 15 | – | – | – | – |
